ABCG2 inh = ABCG2 efflux pump inhibitors, primary screen, multiplex with ABCB1, IgMXP3 cells, flow cytometry. Broad substrate specificity ATP-binding cassette transporter ABCG2 (Homo sapiens), Q9UNQ0. JC-1 efflux. inhibition, % at 6.6 µM. 0.1% of 190,000 active. AID 1325, 2008;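 active = inhibition above 80%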
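Test system: ABCG2 IgMXP3 and barcoded ABCB1 CCRF-Adr cell mix; Schedule: cells with compound and JC-1, 10 min at 25 °C, rotating, no wash; Technique: flow cytometry of retained JC-1 fluorescence; Measure: % inhibition of efflux relative to nicardipine and DMSO; Controls: nicardipine high and DMSO low controls.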
EP2 mod = EP2 receptor modulators, cAMP readout, primary screen, cell-based, HTRF cAMP, PGE2 stimulation | Prostaglandin E2 receptor EP2 subtype (Homo sapiens), P43116 | EP2-expressing cells, cAMP HTRF FRET, PGE2 co-stimulation | induction, % at 25 µM | 0.83% of 260,000 active | AID 940, 2007;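 active = compounds whose cAMP rise, as percent of the full-agonist control response, exceeds 60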;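 also: rat C6 glioma line stably carrying human EP2 under a CMV promoter; the protocol text gives 20 µM as final concentration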
PGE2 EP2 inh = human EP2 receptor antagonists, primary screen, TR-FRET cAMP, C6 glioma cells; Prostaglandin E2 receptor EP2 subtype (Homo sapiens), P43116; C6 glioma cells expressing human EP2; cells stimulated with saturating PGE2; inhibition, % at 25 µM; 0.52% of 260,000 active; AID 1422, 2008;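 active = percent inhibition above 40 after rounding to a whole number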;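 also: rat C6 glioma host cells with rolipram phosphodiesterase inhibitor present; the protocol text gives 20 µM as final concentration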
ABCB1 block = ABCB1 efflux pump inhibitors, primary screen, cell-based, multiplex, flow cytometry, ABCG2 counter-screen; ATP-dependent translocase ABCB1 (Homo sapiens), P08183; CCRF-Adr cells, JC-1 efflux; inhibition, % at 6.6 µM; 0.067% of 190,000 active; in the data active = inhibition above about 40%;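 also: higher value means more JC-1 retained so stronger ABCB1 efflux block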
RBBP9 inh = human RBBP9 inhibitors, primary screen, biochemical, fluorescence polarization, FP-Rh probe, HTS | 0.2% of 220,000 active | inhibition, % at 7.94 µM | Serine hydrolase RBBP9 (Homo sapiens), O75884 | recombinant RBBP9 | AID 1515, 2009;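 active = inhibition above the campaign mean of all tested compounds plus 3 SD, cut at about 14% in these data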
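Test system: recombinant human RBBP9. Quantity: 2.5 µM RBBP9 dispensing solution, before mixing. Detection: FP readout at 525/598 nm. Reagent: Serine-hydrolase probe FP-Rh, 375 nM pre-mixing. Measure: % inhibition. Control set: DMSO-treated enzyme wells and wells lacking RBBP9. Buffer or medium: Tris-NaCl-Pluronic buffer, pH 8.0. Times: preincubation 30 min plus labeling 45 min at 25 °C.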
RBBP9 confirm = human RBBP9 inhibitors, retest, confirmation, biochemical, fluorescence polarization, FP-Rh probe, triplicate; shares compounds with RBBP9 inh; AID 1537, 2009; 36% of 410 active; inhibition, % at 7.94 µM; recombinant RBBP9;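 active = inhibition above the hit cutoff derived for the primary screen, cut at about 15% in these data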
Numbers stand for hits; 0 = inactive; - = no result given. Compounds with a hit are over-represented: about 1.5% of the library has one in this group of screens.

SMILES	ABCG2 inh	EP2 mod	PGE2 EP2 inh	ABCB1 block	RBBP9 inh	RBBP9 confirm
Cc1nn(-c2ccccc2)nc1C(=O)c1c(C)[nH]n(-c2ccccc2)c1=O	-	0	0	-	15	0
O=C1CC(=O)N(CCNc2ncc(C(F)(F)F)cc2Cl)C(=O)N1	0	0	0	0	0	-
CCOC(=O)c1c(NC(=O)C2C3C=CC(C3)C2C(=O)O)sc2c1CCC(C)C2 (configuration not stated)	0	0	0	0	0	-
COC(=O)[C@H](Cc1ccccc1)NC(=O)O[C@@H]1C(=O)c2cc(OC)ccc2O[C@H]1c1ccc(OC)c(Br)c1	0	0	-	0	0	-
Cc1cccc2cc(CN(CCCO)C(c3nnnn3C(C)(C)C)C(C)C)c(=O)[nH]c12 (configuration not stated)	-	0	0	-	-	-
COc1ccc2cc(CN(Cc3cccnc3)S(=O)(=O)c3ccc4c(c3)OCCO4)c(=O)[nH]c2c1	-	0	0	-	-	-
O=C(NNC(=O)c1cccnc1)NC1CCCCC1	0	0	0	0	0	-
CN(C)Cc1nc2ccccc2c(=O)n1Cc1nc(-c2cccc([N+](=O)[O-])c2)cs1	0	0	0	0	0	-
COC(=O)c1cc(NC(=S)N2CCN(C(=O)C3CCCO3)CC2)cc(C(=O)OC)c1 (configuration not stated)	0	0	0	0	21	0
CCOc1nc(-c2ccccc2Cl)nc2ccccc12	-	0	0	-	0	-
CCOC(=O)C(C(C)=O)c1c(Br)c(O)c(O)c2c(C(=O)c3ccc(C)cc3)coc12 (configuration not stated)	0	0	0	0	24	17
Cc1occc1-c1nnc(SCC(=O)NC2CCCCC2)n1Cc1ccccc1	-	0	0	-	-	-
CCN(C(=O)C1CCCCC1)c1nnc(-c2cccnc2)s1	0	0	-	0	14	0
CCN1CCN(C(=O)C2(NC(=O)Nc3ccccc3Cl)CCCCC2)CC1	0	0	0	0	16	0
O=C(COC(=O)/C=C/c1cccs1)Nc1nc(-c2cccc(Br)c2)cs1	-	0	0	-	17	27
Cc1ccc2cc3c(nc2c1C)OC(C)C(=O)N(Cc1ccco1)C3 (configuration not stated)	-	0	-	-	-	-
COc1ccc(OCc2nn3c(-c4ccccn4)nnc3s2)cc1	0	0	0	0	15	0
Cc1nonc1CC(=O)N[C@H](Cn1nc(-c2cccs2)ccc1=O)C(C)C	-	0	-	-	-	-
CCOC(=O)c1c(C)[nH]c(N=Nc2ccccc2)c1C	0	0	0	0	15	0
O=C1c2cc([N+](=O)[O-])cc3cc([N+](=O)[O-])cc(c23)C(=O)N1c1ccccn1	0	0	0	0	15	0
COc1cccc(CNc2ccc(N3CCCCC3)cc2)c1OC	0	0	0	0	14	17
O=C1c2ccccc2C(=O)N1/N=C/c1ccc(O)c(O)c1O	-	0	0	-	20	45
CCOC(=O)c1c(C)[nH]c(N=Nc2ccc(C)cc2)c1C	0	0	0	0	0	-
CC(=O)Nc1ccc(S(=O)(=O)N(CCO)Cc2ccccc2)cc1	-	0	0	0	0	-
CC1(C)CC(=O)C(C=NCCN2CCN(C(=O)c3ccc(F)cc3)CC2)=C(O)C1	0	0	0	0	15	0
SMILES	ABCG2 inh	EP2 mod	PGE2 EP2 inh	ABCB1 block	RBBP9 inh	RBBP9 confirm
COc1cccc(-n2c(SCC(=O)NC(C)(C)C)nnc2-c2ccccn2)c1	-	0	0	-	-	-
O=[N+]([O-])c1ccc(Cl)c(C2Nc3cccc4cccc(c34)N2)c1	0	0	0	0	35	37
Cc1cc(C)cc(-n2c(SC(C)C(=O)NCc3ccc4c(c3)OCO4)nc3ccccc3c2=O)c1 (configuration not stated)	0	0	0	0	21	0
COc1cc(/C=N/NC(N)=S)cc(Br)c1OCc1ccccc1F	0	0	0	0	0	-
CCn1c(CSc2nc3ccccc3s2)n[nH]c1=S	0	0	0	0	0	-
COc1ccc(/C=C/C(=O)NC(=S)NNC(=O)Cc2cccs2)cc1OC	0	0	0	0	15	0
COCCN(C(=O)C1CCC1)c1nnc(-c2cccnc2)s1	0	0	0	0	0	-
COc1cc(/C=C/c2ccc3c(Br)cc(Br)c(O)c3n2)ccc1O	-	0	0	-	17	47
N#CC1=C(N)SC(N)=C(C#N)C1c1ccc(O)cc1	-	0	0	-	-	-
Nc1nc(-c2cccnc2)nn1C(=O)CCc1ccccc1	-	-	0	-	14	0
O=C(NNC(=O)c1cc(O)c(O)c(O)c1)NC1CCCCC1	0	0	0	0	14	23
CC1=NN(c2ccccc2)C(=O)C1C=Nc1ccc(N(C)C)cc1 (configuration not stated)	-	0	0	-	19	15
CCN(CC)c1cccc(OC2=NS(=O)(=O)c3ccccc32)c1	0	0	0	0	19	16
Nc1cc(-c2ccco2)nn(CC(=O)N2CCOCC2)c1=O	-	0	0	-	-	-
O=C(CSc1nnc(C2CC2)n1Cc1ccccc1)N1CCc2ccccc21	-	0	0	-	-	-
NC(N)=N/N=C/c1ccc(OCc2ccc(Cl)cc2)cc1	0	0	64	0	19	0
Cc1noc(N)c1C1(O)C(=O)N(C(C)C)c2ccccc21 (configuration not stated)	0	0	0	0	16	0
CCS(=O)(=O)N1CCN(Cc2cn(CC(=O)NC3CC3)c3ccccc23)CC1	-	0	0	-	-	-
Cc1ccc(/C=C2\SC(=S)N(/N=C/c3cc([N+](=O)[O-])ccc3O)C2=O)o1	0	0	0	0	15	23
CC(C)c1ccc2c(c1)CCC1C(C)(CN)CCCC21C (configuration not stated)	-	0	0	-	0	-
CCc1nnc(NC(=O)CSc2nnc(Cc3ccccc3)n2C2CCCCC2)s1	-	0	0	-	-	-
CC(=O)NC(=S)Nc1cccc([N+](=O)[O-])c1	0	0	0	0	17	0
CC/C(=C\C(=O)c1ccncc1)Nc1ccc(O)cc1	0	0	0	0	47	0
O=C(N/N=C/c1ccc(O)c(O)c1O)/C(=C/c1ccc([N+](=O)[O-])cc1)NC(=O)c1ccccc1	0	0	0	0	18	38
CCc1ccc(OC2=NS(=O)(=O)c3ccccc32)cc1	0	0	0	0	0	-
CCCc1nnc(NC(=O)CN2CCN(C)CC2)s1	0	0	0	0	17	0
O=C1CCC(=O)N1c1ccc(-c2nc3sc4c(c3c(=O)o2)CCC4)cc1	-	0	0	-	15	0

High-throughput results: PubChem BioAssay, several laboratories
